Source: ChEMBL document CHEMBL4513216, “Probing the Open Global Health Chemical Diversity Library for Multistage-Active Starting Points for Next-Generation Antimalarials” (ACS Infect Dis, 2020)

Experiment: Toxicity liver stage against HepG2, at 10uM
Format: cell-based
Design: test concentration 10 uM, cell line HepG2-A16-CD81EGFP
Settings: human, HepG2-A16-CD81EGFP cells; read-out: INHIBITION
How it was run: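 Uninfected HepG2-A16-CD81EGFP cells, 3 × 10^3 per well, 1536-well, plated on prespotted compound at 10 μM final, parasite-free screening media added to match infected plates; puromycin 10 μM positive, DMSO 0.5% negative; run in parallel with 48 h PbLuc assay at 37 °C, 5% CO2; viability by CellTiter-Glo luminescence, normalized to controls.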

SMILES	cytotoxicity at 10 µM [%]
O=C(NCCOc1ncc(Cl)cc1Cl)c1ccoc1	0.191
COc1ccc(CCNC(=O)NC2CC(=O)N(c3ccccc3)C2)cc1 (stereo unspecified)	-48
Cc1cc2cccc(C(=O)N3CCOC4(CNCCOC4)C3)c2o1 (stereo unspecified)	-2.21
CN(C)C(=O)[C@@H]1C[C@@H]2CCN(Cc3ccncc3)C[C@@H]2O1	6.36
CC(=O)c1cccc(S(=O)(=O)NCC(C)(O)c2cccs2)c1 (stereo unspecified)	-17
CCCS(=O)(=O)N1CCN(c2ccc3nnc(CC)n3n2)CC1	8.75
CCN(CC)CCn1cc(NC(=O)CNc2ccccc2OC)cn1	6.19
CN(C)C(=O)N1Cc2nnn(CC3CC3)c2C(COCC2CC2)C1 (stereo unspecified)	8.26
c1ccc(-c2ncc(CN3CCCCC3CCn3cccn3)cn2)nc1 (stereo unspecified)	-3.34
CCS(=O)(=O)N(C)C1CCN(C(=O)c2ccc(C)c(C)c2)CC1	-2.76
CN(Cc1cc(Br)cn1C)C(=O)Cc1cccc(O)c1	-4.99
CC(SCc1cc(Br)cc2cccnc12)C(N)=O (stereo unspecified)	11.7
CCOC1CCCN(C(=O)c2sccc2-n2cnnn2)C1 (stereo unspecified)	4.39
O=C(NCC1(O)CCCC1)c1ccc2nsnc2c1	-5.37
CCc1ncc(CN2CCN(c3cc(NC4CC4)nc(N)n3)CC2)cn1	-3.44
c1cnc2c(-c3nccn3C[C@@H]3CCCN4CCCC[C@H]34)cccc2c1	1.83
O=C(COC1CCCC1)Nc1ncn(CC(=O)N2CCCCCC2)n1	-8.16
CS(=O)(=O)N[C@@H]1CN(Cc2ccc3ccccc3c2)C[C@H]1O	-2.92
CC(C)c1nc(N2CC(N3CCCCC3C)C2)c2cnn(C)c2n1 (stereo unspecified)	-15.5
CC(=O)Nc1ccc(Cl)c(C(=O)N(C)C(C)c2ccon2)c1 (stereo unspecified)	-48.7
Cc1cc(=O)n2nc(Oc3cccc(C(N)=O)c3)sc2n1	-7.88
Cc1[nH]nc2ncc(C(=O)N3CCN(CC(C)C)CC3)cc12	-3.88
Cn1nccc1-c1ncc2c(c1C(=O)O)CCN(Cc1ccccc1)C2	9.97

SMILES	cytotoxicity at 10 µM [%]
c1cnnc(-c2noc(CCN3CCCO3)n2)c1	-3.61
Cc1cc2nc(C(C)C)cc(NCCc3ccncc3)n2n1	-1.18
O=C(c1ccc(-c2cccc3c2CCNC3)o1)N1CCCC1	3.34
CCOCCNC(=O)c1cc(Br)c2c(c1)OCCO2	1.41
COc1ccnc(N2CCN(C(=O)CCc3nccs3)CC2)n1	-8.97
O=C(c1ccc(Br)o1)N1CCCC(n2cncn2)C1 (stereo unspecified)	-3.22
CC(=O)N(Cc1ncc(C)o1)C1CCN(Cc2ccncc2Cl)C1 (stereo unspecified)	3.68
CC(C)OC(=O)N1CCC(Nc2ncc(Br)cn2)CC1	-0.951
Fc1cccc(N2CCOC3(CCCN(c4nncs4)C3)C2)c1 (stereo unspecified)	4
O=C(Cn1cnc(NC(=O)c2ccccn2)n1)NCc1ccccc1	9.97
O=C(Cn1cnc2cc3c(cc21)OCCCO3)NC1CCCCC1	5.68
O=C(C1CCCN(c2nc3ccccc3cc2CO)C1)N1CCCC1 (stereo unspecified)	-47.5
Cc1ccccc1C(=O)N1CC[C@@H](N(C)C)[C@@H]1Cc1cnn(C)c1	-71
COc1ccc(C(=O)NCCN(C)C)c(I)c1	-1.93
Cc1cnc(CCNC(=O)NCCOc2ncccc2Cl)s1	9.18
CC(C)Oc1ccccc1CNC(=O)N(C)C(C)CS(C)(=O)=O (stereo unspecified)	-48.4
CCc1cc(NCCCc2nc(C)no2)nc(-c2ccncc2)n1	2.63
C1CCC(CO[C@@H]2CC[C@H]3[C@H]2OCCN3CC2CCOCC2)C1	11.4
CC(C)c1ccc(OCCC(=O)N(C)C)cc1	3.81
Cc1nnc(CN(Cc2cccc(Cl)c2)C(C)C)o1	1.69
O=C(c1c[nH]cn1)N1CCC(F)(F)C2(CCN(c3cnccn3)C2)C1 (stereo unspecified)	8.19
CCc1cccc(NC(=O)CCC(=O)N(C)Cc2nc(C)c[nH]2)c1	-1.92
Cc1noc(NC(=O)c2ccc(C)c(F)c2)n1	-10.1

SMILES	cytotoxicity at 10 µM [%]
CCc1sc(-c2nnc(CNC(C)Cn3cc(C)cn3)o2)cc1C (stereo unspecified)	0.493
CCCOc1ccccc1CN[C@@H]1CCC[C@H]1Cc1cc(C)no1	-6.86
CC(C)Nc1nc2c(c(NC3CC3)n1)CN(C(=O)c1ccnnc1)CC2	-0.449
O=C(NCc1ncc[nH]1)c1c(F)cccc1I	-6.78
Cc1nc(CCNC(=O)NCC(O)c2cccc(Cl)c2)cs1 (stereo unspecified)	14
Cc1n[nH]c(C)c1CC(=O)NCCc1ccccc1	13.7
Cc1c(O)cccc1C(=O)N1CCCC2(C1)C(=O)N(C)c1ccccc12 (stereo unspecified)	4.34
CS(=O)(=O)NCc1cc(-c2cc(F)cc(F)c2)nc(N2CCCC2)n1	-1.53
c1ccc(COC[C@H]2CCC[C@@]23CNCCO3)nc1	-91.9
Cc1cc(C)cc(CNC(C)c2c(C)nn(C)c2C)c1 (stereo unspecified)	5.14
CSc1ncn(-c2nc(NC3CC3)nc(N(C)C)n2)n1	-6.75
CS(=O)(=O)NC[C@H]1OC[C@H]2CN(Cc3ccsc3)CC[C@H]21	5.29
O=C(NCc1ccon1)c1c(F)cc(Br)cc1F	12.3
CCOc1ccc(NC(=O)CN2CCN(c3nccn3C)CC2)cc1	4.05
CCCc1n[nH]c(C2CN(CCNC3CCCCC3)CCO2)n1 (stereo unspecified)	2.75
Cc1cc(C(=O)N2CCCC(c3noc(C)n3)C2)[nH]n1 (stereo unspecified)	-6.67
Cc1cc(CCC(=O)NCc2ncc[nH]2)ccc1Br	-18.1
CC(C)CS(=O)(=O)N1CCC2(CN(c3cccc(F)c3)C(=O)CN2C)C1 (stereo unspecified)	-75.2
CC(C)c1cc(CNC(=O)NCc2cccc(N3CC=CC3)c2)on1	9.99
COc1ccc(CNC(=O)NCc2c(C)cc(C)[nH]c2=O)cc1	-3.22
COc1ccc(S(N)(=O)=O)cc1C(=O)N(C)Cc1cc(C)on1	-4.3
c1coc(CNc2ncc3c(n2)C2(CCNC2)COC3)c1 (stereo unspecified)	10.7
O=C(CC1CC1)N(Cc1cccnc1)CC1CCN(C2CCCC2)CC1	5.95

SMILES	cytotoxicity at 10 µM [%]
CC(=O)N1CCCCC1c1cc(C(=O)N2CCOCC2)[nH]n1 (stereo unspecified)	-3.68
Cc1ccc(-c2nnc(CNC(=O)c3cccnc3)o2)cn1	-2.72
CC(C)c1nccn1C1CCCN(C(=O)c2cccc3c2OCO3)C1 (stereo unspecified)	-7.71
Cc1cccc(CN2CCCC(O)(CNCCN3CCCCC3)C2=O)c1 (stereo unspecified)	1.02
COc1ccc(C)c2c1N(C(=O)c1cnc(C)s1)CCC2	-1.46
CN(CC(C)(C)C)S(=O)(=O)c1ccc(C(F)(F)F)nc1	3.24
CCn1cnnc1CNC(=O)c1cc(F)ccc1OC	-14.3
Cc1noc2nc(C3CCN(Cc4ccncc4)CC3)cc(C(F)F)c12	6.54
COc1ncccc1NC(=O)NCC1CCS(=O)(=O)C1 (stereo unspecified)	-9.16
CC1(C)CCN(S(=O)(=O)N2CCCC(c3cccc(C(=O)O)c3)C2)CC1 (stereo unspecified)	-0.879
c1cnc(N2CCC3(CCCN(CC4CCCCC4)C3)C2)cn1 (stereo unspecified)	-1.62
Cc1cc(Cl)c(C)c(S(=O)(=O)N2CCN(Cc3ccncc3)CC2)c1Cl	1.76
O=C(Cc1cccc(O)c1)NC1CCN(c2cccc(Cl)c2)C1 (stereo unspecified)	17.1
CC(C)N1C(=O)CC(NC(=O)c2cc(Cl)sc2Cl)C1=O (stereo unspecified)	-2.27
Cc1cccc(N(CCC(N)=O)C(=O)c2cc(-n3cccn3)ccn2)c1	-1.5
Cc1cnn(CC2CN(CC(=O)Nc3cc(C)on3)CCO2)c1 (stereo unspecified)	-7.3
COc1ccc(/C=C/CN2C[C@@H]3CC[C@H]2CN(S(=O)(=O)N(C)C)C3)cc1	-2.72
O=C1CC2(CCNCC2)C(=O)N1c1cccc(F)c1	1.7
CC(C)C(Sc1nnnn1-c1ccccc1)C(=O)NCc1cccnc1 (stereo unspecified)	-3.02
CSCCCNC(=O)C(c1cccc(F)c1)N(C)C (stereo unspecified)	0.28
CC(=O)N(C)CC(=O)NCC1CCN(c2cc(Cl)ccc2C)C1 (stereo unspecified)	-8.77
CC(=O)N1CCC(Cc2cnc(-c3c(C)nn(C)c3C)cn2)C1 (stereo unspecified)	-7.31
CN(C)C(CNC(=O)c1[nH]nc(C2CC2)c1Br)C1CC1 (stereo unspecified)	-4.14

SMILES	cytotoxicity at 10 µM [%]
Cc1noc([C@H]2C[C@H]3CN(C(=O)Cc4ccsc4)CC[C@H]3O2)n1	-1.68
CCN(CC)C1COc2ccc(Br)cc2C1=O (stereo unspecified)	-7.16
NC(=O)NCCC(=O)NCc1cccnc1N1CCc2ccccc2C1	4.92
CNC(=O)Cn1ccc2ccc(NC(=O)NC(C)C(C)C)cc21 (stereo unspecified)	3.36
COCc1nc(CN2CCOC(CNc3cccnn3)C2)cs1 (stereo unspecified)	-4.71
CCc1cnc(NCCS(=O)(=O)CC(C)C)nc1	-13
Cc1cc(N(C)C)nc(N2CCCC2c2ccccn2)n1 (stereo unspecified)	3.16
COC(=O)c1ccccc1S(=O)(=O)NC(=O)c1cccc2c1OCCO2	-12.5
COc1ccc([C@@H]2C[C@H](NC(C)=O)C[C@H](Cc3ccccc3)O2)cn1	5.46
COCCN1CCN(CC(=O)N(C)Cc2cccc(F)c2)CC1C (stereo unspecified)	-151
CN(C(=O)CN1CCCC1=O)C1CCCN(C2Cc3ccccc3C2)C1 (stereo unspecified)	0.024
CN(Cc1cc(-c2cccnc2)no1)C(=O)c1cccn1C	-1.1
COCCS(=O)(=O)N(Cc1cscn1)c1ccccc1	-3.3
O=C(Cn1nnn(-c2cccs2)c1=O)N(CC1CCOC1)C1CC1 (stereo unspecified)	-39.9
Cn1c(CN2CCN(CC3CCCO3)CC2)nc2ccccc21 (stereo unspecified)	-25.1
CCCc1nc(CN2CCCN(Cc3nccn3C)CC2)no1	-3.33
CS(=O)(=O)NC1CCN(C(=O)NCc2cc[nH]n2)CC1	-6.37
Cc1noc(C)c1CN1C(=O)[C@@H]2CC[C@H]1CN(Cc1ncc[nH]1)C2	5.85
Cc1cccc(CN(Cc2nc3c(cnn3C)c(=O)[nH]2)C2CC2)c1	0.914
